Laboratory results published in publication PMC8092417 (Anti-cancer drugs, 2020).
One block for each compound: values may come before it.

How the values were obtained:
TU-BcX-4IC explants = assay: Western blot of treated PDX tumor explants; assay type: cell-based, human; conditions: 24 hours
MDA-MB-231 cells [1] = assay: Crystal violet staining, cells remaining / viability dose-response; assay type: cell-based, human
Method in brief: (§1)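 Cells were plated at 5,000/well in 5% charcoal-stripped DMEM for 48 h, then exposed to test compound or DMSO vehicle for 72 h at 37 °C, 5% CO2. They were fixed with glutaraldehyde for 20 min and stained for 20 min with 0.1% crystal violet in 90% methanol. After overnight drying, cells were lysed in 33% acetic acid and read at 620 nm. Signal was normalized to DMSO and plotted as dose-response.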

BT-549 cells [2] = assay: as above; assay type: cell-based, human
Method in brief: as §1

TU-BcX-4IC cells [3] = assay: Crystal violet staining, cells remaining / viability dose-response; assay type: cell-based, human; conditions: 1 μM, 72 hours
MDA-MB-231 cells [4] = assay: Ki-67 immunofluorescence staining for proliferation; assay type: cell-based, human; conditions: MDA-MB-231, 1 μM, 72 hours
BT549 cells = assay: Transwell migration assay; assay type: cell-based, human; conditions: BT549, pretreated 1 μM 72 hours, 24 hours migration
Method in brief: (§2)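 Cells were pretreated 72 h with test compound (1 μM) or DMSO, and viable cells were then seeded into transwell chambers for 24 h. Non-migrated cells were removed. Migrated cells were fixed, crystal violet-stained, imaged by brightfield and counted. Counts were normalized to DMSO per cell line; triplicate experiments.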

TU-BcX-4IC cells [5] = assay: Transwell migration assay; assay type: cell-based, human; conditions: pretreated 1 μM 72 hours, 24 hours migration
Method in brief: as §2

MDA-MB-231 cells [6] = assay: qRT-PCR of epithelial and mesenchymal genes; assay type: cell-based, human; conditions: MDA-MB-231, 1 μM, 72 hours
Method in brief: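 MDA-MB-231 cells in 5% charcoal-stripped DMEM were pre-exposed for 72 h to test compound (1 μM) or DMSO. RNA was then isolated and gene expression measured by quantitative real-time PCR.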

BT-549 cells [7] = assay: qRT-PCR of epithelial and mesenchymal genes; assay type: cell-based, human; conditions: BT-549, 1 μM, 72 hours
Method in brief: (§3)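 Cells were treated 72 h with test compound (1 μM) or DMSO. Total RNA was column-isolated and checked for quantity and quality by absorbance (260, 280 nm). Then 2 μg total RNA was reverse-transcribed and gene expression measured by qRT-PCR.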

TU-BcX-4IC cells [8] = assay: qRT-PCR of epithelial and mesenchymal genes; assay type: cell-based, human; conditions: 1 μM, 72 hours
Method in brief: as §3

TU-BcX-49S cells = assay: qRT-PCR of epithelial and mesenchymal genes; assay type: cell-based, human
TU-BcX-4IC M2 spheres = assay: Mammosphere formation and area quantification; assay type: cell-based, human; conditions: 7 days treatment
Method in brief: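 Cells were plated at 1,000/well in low-attachment plates in serum-free F12/DMEM with B-27 and left 24 h to form spheres. Spheres were then exposed to test compound or DMSO for one week, re-dosed every three days. Spheres were imaged at 40X or 100X, and length and width were measured to calculate area, which was compared with DMSO controls.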

MDA-MB-231 M2 spheres = assay: Mammosphere formation and area quantification; assay type: cell-based, human; conditions: MDA-MB-231, 7 days treatment
Method in brief: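 MDA-MB-231 cells were seeded at 1,000/well in low-attachment wells in serum-free F12/DMEM plus B-27 and allowed 24 h to form spheres. Spheres were then treated with test compound or DMSO for one week, re-dosed every three days. Imaging was at 40X or 100X. Sphere length and width were measured, area was calculated, and values were compared with DMSO controls.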

LOK = LOK (Homo sapiens, UniProt O94804); assay: Kinase inhibition assay; assay type: biochemical; conditions: 1 μM
NEK2 = target: T1, NEK2 (Homo sapiens, UniProt P51955); assay: Kinase inhibition assay; assay type: biochemical; conditions: 1 μM
T1 sequence (P51955 1-445): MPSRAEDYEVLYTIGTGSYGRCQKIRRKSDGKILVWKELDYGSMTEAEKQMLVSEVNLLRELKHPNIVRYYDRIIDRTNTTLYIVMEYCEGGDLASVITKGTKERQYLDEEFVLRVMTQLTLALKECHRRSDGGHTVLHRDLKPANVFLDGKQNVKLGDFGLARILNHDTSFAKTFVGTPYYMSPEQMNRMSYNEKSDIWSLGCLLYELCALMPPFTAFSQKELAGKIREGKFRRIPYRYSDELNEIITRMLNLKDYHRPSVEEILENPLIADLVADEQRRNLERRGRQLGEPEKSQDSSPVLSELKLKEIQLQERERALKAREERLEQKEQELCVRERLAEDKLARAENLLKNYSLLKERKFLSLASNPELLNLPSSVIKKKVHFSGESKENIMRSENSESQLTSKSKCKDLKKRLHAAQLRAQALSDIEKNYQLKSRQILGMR

HIPK4 = HIPK4 (Homo sapiens, UniProt Q8NE63); assay: Kinase inhibition assay; assay type: biochemical; conditions: 1 μM
MST2 = MST2 (Homo sapiens, UniProt Q13188); assay: Kinase inhibition assay; assay type: biochemical; conditions: 1 μM
MINK = MINK (Homo sapiens, UniProt Q8N4C8); assay: Kinase inhibition assay; assay type: biochemical; conditions: 1 μM
MINK, sequence (Q8N4C8 whole entry): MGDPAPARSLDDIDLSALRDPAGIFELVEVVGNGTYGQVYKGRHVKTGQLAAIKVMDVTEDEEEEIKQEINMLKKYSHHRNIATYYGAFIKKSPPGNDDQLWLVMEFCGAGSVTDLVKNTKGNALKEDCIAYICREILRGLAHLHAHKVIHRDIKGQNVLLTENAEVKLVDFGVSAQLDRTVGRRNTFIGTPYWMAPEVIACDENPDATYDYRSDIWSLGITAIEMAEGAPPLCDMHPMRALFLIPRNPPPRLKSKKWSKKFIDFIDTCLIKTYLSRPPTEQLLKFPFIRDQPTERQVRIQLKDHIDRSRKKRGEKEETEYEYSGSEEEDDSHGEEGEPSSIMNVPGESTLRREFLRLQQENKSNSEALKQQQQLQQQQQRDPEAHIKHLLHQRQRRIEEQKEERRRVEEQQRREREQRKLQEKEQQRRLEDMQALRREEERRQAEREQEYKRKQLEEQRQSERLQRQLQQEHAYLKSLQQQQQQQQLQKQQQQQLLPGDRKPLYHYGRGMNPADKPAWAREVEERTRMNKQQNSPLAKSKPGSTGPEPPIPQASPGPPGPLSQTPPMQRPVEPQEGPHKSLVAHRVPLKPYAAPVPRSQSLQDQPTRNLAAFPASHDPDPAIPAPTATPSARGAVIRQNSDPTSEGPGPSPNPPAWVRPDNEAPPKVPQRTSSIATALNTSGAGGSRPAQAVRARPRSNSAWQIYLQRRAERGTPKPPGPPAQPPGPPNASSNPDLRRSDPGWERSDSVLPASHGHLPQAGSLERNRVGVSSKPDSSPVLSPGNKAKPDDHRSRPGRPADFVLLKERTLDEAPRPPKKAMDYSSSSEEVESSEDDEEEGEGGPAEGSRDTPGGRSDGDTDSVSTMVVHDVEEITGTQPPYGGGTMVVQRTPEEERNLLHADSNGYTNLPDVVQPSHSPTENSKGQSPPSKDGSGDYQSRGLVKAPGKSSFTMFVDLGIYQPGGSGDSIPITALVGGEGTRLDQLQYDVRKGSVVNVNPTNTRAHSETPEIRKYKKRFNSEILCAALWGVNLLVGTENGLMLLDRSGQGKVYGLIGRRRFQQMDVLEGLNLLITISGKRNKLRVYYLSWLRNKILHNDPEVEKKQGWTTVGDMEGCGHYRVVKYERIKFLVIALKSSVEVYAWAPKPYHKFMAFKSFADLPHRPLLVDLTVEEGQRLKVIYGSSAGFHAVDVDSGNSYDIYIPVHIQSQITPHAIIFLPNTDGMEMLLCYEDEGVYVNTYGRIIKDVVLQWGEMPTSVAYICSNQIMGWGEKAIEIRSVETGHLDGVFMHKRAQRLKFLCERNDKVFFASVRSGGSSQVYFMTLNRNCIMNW

LOK, sequence (O94804 whole entry): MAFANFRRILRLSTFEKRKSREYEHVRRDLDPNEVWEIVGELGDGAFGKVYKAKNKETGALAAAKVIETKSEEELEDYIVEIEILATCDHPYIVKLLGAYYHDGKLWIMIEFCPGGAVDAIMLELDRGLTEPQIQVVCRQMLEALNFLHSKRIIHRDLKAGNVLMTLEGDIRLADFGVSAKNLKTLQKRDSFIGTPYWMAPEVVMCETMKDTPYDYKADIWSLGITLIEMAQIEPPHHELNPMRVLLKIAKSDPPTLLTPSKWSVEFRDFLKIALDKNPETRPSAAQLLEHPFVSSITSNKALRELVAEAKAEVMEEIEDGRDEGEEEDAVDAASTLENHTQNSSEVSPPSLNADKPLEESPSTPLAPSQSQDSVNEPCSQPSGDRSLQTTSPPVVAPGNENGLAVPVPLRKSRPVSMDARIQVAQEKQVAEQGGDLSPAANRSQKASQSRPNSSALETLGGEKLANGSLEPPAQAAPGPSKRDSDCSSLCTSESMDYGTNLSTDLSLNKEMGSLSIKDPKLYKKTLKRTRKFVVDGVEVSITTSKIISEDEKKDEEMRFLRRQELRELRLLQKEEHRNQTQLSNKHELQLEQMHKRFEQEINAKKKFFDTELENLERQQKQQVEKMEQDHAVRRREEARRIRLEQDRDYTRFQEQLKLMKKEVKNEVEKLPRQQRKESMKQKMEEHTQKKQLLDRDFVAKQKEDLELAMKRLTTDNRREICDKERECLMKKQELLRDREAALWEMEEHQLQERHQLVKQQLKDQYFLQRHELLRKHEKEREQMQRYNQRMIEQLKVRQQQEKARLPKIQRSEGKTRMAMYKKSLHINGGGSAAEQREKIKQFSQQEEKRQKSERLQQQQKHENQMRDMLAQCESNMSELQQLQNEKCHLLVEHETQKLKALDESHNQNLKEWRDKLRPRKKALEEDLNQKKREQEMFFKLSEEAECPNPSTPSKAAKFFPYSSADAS
HIPK4, sequence (Q8NE63 whole entry): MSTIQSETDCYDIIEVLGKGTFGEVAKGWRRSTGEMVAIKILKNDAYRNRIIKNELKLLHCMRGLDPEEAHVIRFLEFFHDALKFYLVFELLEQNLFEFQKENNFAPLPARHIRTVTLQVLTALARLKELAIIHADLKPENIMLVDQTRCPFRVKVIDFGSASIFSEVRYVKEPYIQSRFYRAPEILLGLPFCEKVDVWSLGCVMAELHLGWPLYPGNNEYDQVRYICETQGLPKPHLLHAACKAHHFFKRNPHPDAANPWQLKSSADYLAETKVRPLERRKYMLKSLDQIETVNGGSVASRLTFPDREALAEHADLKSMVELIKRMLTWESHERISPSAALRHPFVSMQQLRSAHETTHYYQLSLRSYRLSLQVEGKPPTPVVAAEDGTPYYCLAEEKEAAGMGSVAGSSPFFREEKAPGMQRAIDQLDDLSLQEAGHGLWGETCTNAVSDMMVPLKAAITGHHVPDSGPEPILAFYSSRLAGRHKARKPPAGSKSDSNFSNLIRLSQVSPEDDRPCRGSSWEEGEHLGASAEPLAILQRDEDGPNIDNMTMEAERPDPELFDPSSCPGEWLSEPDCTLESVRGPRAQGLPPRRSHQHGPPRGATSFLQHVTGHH
MST2, sequence (Q13188 whole entry): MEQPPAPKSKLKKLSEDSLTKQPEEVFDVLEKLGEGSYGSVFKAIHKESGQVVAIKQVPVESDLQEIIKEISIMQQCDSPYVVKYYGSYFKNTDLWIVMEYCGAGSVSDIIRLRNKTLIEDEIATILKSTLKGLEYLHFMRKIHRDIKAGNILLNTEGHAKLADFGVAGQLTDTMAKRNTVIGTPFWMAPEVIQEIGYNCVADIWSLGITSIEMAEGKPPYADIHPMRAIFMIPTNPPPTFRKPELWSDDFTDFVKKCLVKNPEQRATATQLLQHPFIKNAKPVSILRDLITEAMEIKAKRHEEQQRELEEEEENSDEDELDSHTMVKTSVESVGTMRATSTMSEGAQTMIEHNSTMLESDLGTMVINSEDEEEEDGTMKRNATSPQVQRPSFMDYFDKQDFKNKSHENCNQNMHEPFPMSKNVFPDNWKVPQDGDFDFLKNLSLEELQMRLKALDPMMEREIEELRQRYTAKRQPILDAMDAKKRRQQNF

Compound: CC[C@@H]1C(=O)N(C)c2cnc(Nc3ccc(C(=O)N[C@H]4CC[C@H](N5CCN(CC6CC6)CC5)CC4)cc3OC)nc2N1C(C)C [BI6727]
MMP9 protein expression (TU-BcX-4IC explants): suppressed the mesenchymal markers ZEB1 and MMP9 expression | ZEB1 protein expression (TU-BcX-4IC explants): suppressed the mesenchymal markers ZEB1 and MMP9 expression

IC50 (MDA-MB-231 cells [1]; Homo sapiens, MDA-MB-231, 72 h, read-out: IC-50, number of cells remaining): 50 µM | IC50 (BT-549 cells [2]; Homo sapiens, BT-549, 72 h, read-out: IC-50, number of cells remaining): 7.5 µM | Binding activity to LOK (LOK): 99.1% | Binding activity against NEK2 (NEK2): significant binding activity | Binding activity to NEK2 (NEK2): 97.1% | Binding activity against HIPK4 (HIPK4): significant binding activity | Binding activity against MST2 (MST2): significant binding activity | Binding activity against MINK (MINK): significant binding activity
Compound: COc1cc2ncn(-c3cc(OCc4sccc4Cl)c(C(N)=O)s3)c2cc1OC [GSK448459A]
Number of cells remaining compared to DMSO controls (MDA-MB-231 cells [1]; MDA-MB-231, 1 μM, 72 hours): increased number of cells remaining | Number of cells remaining compared to DMSO controls (BT-549 cells [2]; BT-549, 1 μM, 72 hours): increased number of cells remaining | Number of cells remaining compared to DMSO controls (TU-BcX-4IC cells [3]): increased number of cells remaining | Ki-67 positive cells (cell proliferation) (MDA-MB-231 cells [4]): decreased Ki-67 positive cells | Transwell cell migration (BT549 cells): most suppressive effects on cell migration | Transwell cell migration (TU-BcX-4IC cells [5]): most suppressive effects on cell migration | MMP9 mRNA expression (MDA-MB-231 cells [6]): significantly downregulated MMP9 expression | SNAI1 mRNA expression (MDA-MB-231 cells [6]): significantly decreased SNAI1 expression | ZEB1 mRNA expression (MDA-MB-231 cells [6]): significantly increased ZEB1 expression | cFOS mRNA expression (MDA-MB-231 cells [6]): suppressive effects in all three TNBC cell lines, although not significantly | CDH1 mRNA expression (BT-549 cells [7]): significantly reduced CDH1 mRNA expression | MMP9 mRNA expression (BT-549 cells [7]): Neither GSK346294A nor GSK448459A affected MMP9 expression | SNAI1 mRNA expression (BT-549 cells [7]): increased SNAI1 expression in BT-549 cells significantly | cFOS mRNA expression (BT-549 cells [7]): suppressive effects in all three TNBC cell lines, although not significantly | MMP9 mRNA expression (TU-BcX-4IC cells [8]): Neither GSK346294A nor GSK448459A affected MMP9 expression | ZEB1 mRNA expression (TU-BcX-4IC cells [8]): suppressed ZEB1 expression in TU-BcX-4IC cells albeit not significantly | cFOS mRNA expression (TU-BcX-4IC cells [8]): suppressive effects in all three TNBC cell lines, although not significantly | cFOS mRNA expression (TU-BcX-49S cells): Neither GSK346294A nor GSK448459A suppressed cFOS mRNA expression | MMP9 protein expression (TU-BcX-4IC explants): did not suppress MMP9 and ZEB1 protein expressions | ZEB1 protein expression (TU-BcX-4IC explants): did not suppress MMP9 and ZEB1 protein expressions | Mammosphere formation (sphere area) (TU-BcX-4IC M2 spheres): significantly suppressed mammosphere formation | Sphere area (MDA-MB-231 M2 spheres): significantly increased sphere area

Compound: CC[C@@H]1C(=O)N(C)c2cnc(Nc3ccc(C(=O)NC4CCN(C)CC4)cc3OC)nc2N1C1CCCC1 [BI2536]
Ki-67 positive cells (cell proliferation) (MDA-MB-231 cells [4]): significantly reduced the number of Ki-67 positive cells
